From ChEMBL document CHEMBL6083194, “Discovery and evaluation of 3-(2-isocyanobenzyl)-1H-indole derivatives as potential quorum sensing inhibitors for the control of Pseudomonas aeruginosa infections in vitro” (RSC Med Chem, 2024) come the findings set out here.

Structures are written as SMILES. Values after ≈ are worked out from the molar mass of the structure shown. Active and inactive are the calls of the source. The rule behind the calls is not given here.

The nature of test [1]: Inhibition of quorum sensing system in Pseudomonas aeruginosa PAO1. The essentials:
(§1)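 Plate screen. CV026 grown overnight in LB with 50 μg ml−1 kanamycin; 15 μl seeded into 15 ml LB agar (1.0% agarose) containing 20 μM C4-HSL. PAO1 plates run in parallel. Test colonies inoculated by toothpick, incubated overnight at 37 °C. Ring of colourless viable cells around the colony scored as inhibition.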

Test [2] can be described thus: Inhibition of quorum sensing system in Chromobacterium violaceum CV026. In a few lines:
as §1

Test [3] concerns Pseudomonas aeruginosa. Nature of the test: Inhibition of biofilm formation in Pseudomonas aeruginosa PAO1 incubated for 24 hrs crystal violet staining based SEM assay. It is filed as functional, organism-based.
The test system of test [4] is Pseudomonas aeruginosa. Nature of the test: Inhibition of biofilm formation in Pseudomonas aeruginosa PAO1 at 1/2 times MIC incubated for 24 hrs crystal violet staining based SEM assay. It is filed as functional.
Test [5] has as its system Pseudomonas aeruginosa. Nature of the test: Inhibition of pyocyanin production in Pseudomonas aeruginosa PAO1 at 1/2 time MIC incubated for 18 hrs. It counts as functional. The essentials: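 Overnight PAO1 in LB diluted to OD600 = 0.05, subcultured 5–7 h to mid-log, rediluted to OD600 = 0.05. 5 mL with compound grown 18 h at 37 °C, 200 rpm. Supernatant extracted with 3 mL chloroform, back-extracted into 0.2 M HCl, absorbance at 520 nm.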

For test [6], the system named is Pseudomonas aeruginosa. Nature of the test: Inhibition of rhamnolipid production in Pseudomonas aeruginosa PAO1 at 1/2 to 1/4 times MIC by orcinol method. It is filed as functional, organism-based. In a few lines: (§2)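 Overnight PAO1 diluted 1:100 into LB with compound, 37 °C, 180 rpm; DMSO control. Supernatant (100 μL) mixed with 900 μL 0.19% orcinol in 53% H2SO4, heated 30 min at 80 °C, cooled, read at 421 nm.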

Test [7] has as its system Pseudomonas aeruginosa. Nature of the test: Inhibition of rhamnolipid production in Pseudomonas aeruginosa PAO1 at 1/2 times MIC by orcinol method. It is filed as functional. In a few lines:
as §2

Test [8] deals with Pseudomonas aeruginosa. Nature of the test: Inhibition of rhamnolipid production in Pseudomonas aeruginosa PAO1 at 1/4 times MIC by orcinol method. It is filed as functional. In a few lines: as §2
Test [9] concerns Pseudomonas aeruginosa. Nature of the test: Antibacterial activity against Pseudomonas aeruginosa PAO1 by serial dilution method. It counts as functional. In a few lines:
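PAO1 in LB, 37 °C. MIC by CLSI 2-fold serial dilution in Mueller–Hinton broth, inoculum 1–5 × 10^5 CFU mL−1, DMSO stocks. Growth curves: overnight culture diluted to OD600 = 0.05, subcultured to mid-log, rediluted to OD600 = 0.05, 3 mL with compound; OD620 read at 1, 3, 5, 7, 9, 11 and 24 h at 37 °C; DMSO negative control.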

For test [10], the system named is Pseudomonas aeruginosa. Nature of the test: Inhibition of biofilm formation in Pseudomonas aeruginosa PAO1 at 1/4 times MIC incubated for 24 hrs crystal violet staining based SEM assay. It is filed as functional.
Test [11] has as its system Pseudomonas aeruginosa. Nature of the test: Inhibition of biofilm formation in Pseudomonas aeruginosa PAO1 at 25 ug/ml incubated for 24 hrs crystal violet staining based assay. It is filed as functional. In a few lines:
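PAO1 grown statically for 24 h in LB ± compound in 24-well plates. Planktonic cells removed; attached cells stained with 0.05% crystal violet, rinsed, dissolved in 95% ethanol, read at OD570. DMSO negative, resveratrol positive control; SD from three independent experiments.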

In test [12] the test system is Pseudomonas aeruginosa. Nature of the test: Induction of biofilm eradication in Pseudomonas aeruginosa PAO1 at 25 ug/ml by crystal violet staining based assay. It is filed as functional. To be noted: dose 25 µg/ml. The essentials:
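PAO1 biofilms grown overnight at 37 °C in LB in 24-well plates, washed with PBS, then fresh LB with compound added and grown overnight again. Washed, methanol-fixed, crystal violet stained, ethanol solubilised, read at OD570. DMSO negative, resveratrol positive control.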

The subject of test [13] is Pseudomonas aeruginosa. Nature of the test: Anti-virulence effect in Pseudomonas aeruginosa PAO1 assessed as decrease in protease level at 25 ug/ml. The following applies: dose 25 µg/ml. It counts as functional. Set-up: scale not given: the % may be the effect or the level left. In a few lines:
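Overnight PAO1 culture diluted 1:100 into LB with compound (6.25–25 μg mL−1), grown at 37 °C and 180 rpm; DMSO and RSV (25 μg mL−1) as controls. Culture supernatant mixed with 2% azocasein in 1 M Tris–HCl pH 8.0 for 15 min at 37 °C. Reaction stopped with 10% TCA, centrifuged, NaOH added, read at OD440.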

For test [14], the system named is Pseudomonas aeruginosa. Nature of the test: Anti-virulence effect in Pseudomonas aeruginosa PAO1 assessed as inhibition of pyocyanin production at 25 ug/ml. It counts as functional. Set-up: scale not given: the % may be the effect or the level left. The following applies: dose 25 µg/ml. In a few lines:
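Overnight PAO1 culture in LB at 37 °C, diluted to OD600 0.05 and subcultured 5–7 h to mid-log phase, then re-diluted to OD600 0.05. Grown 18 h at 37 °C and 200 rpm with compound (6.25, 12.5, 25 μg mL−1) or DMSO. Supernatant extracted into chloroform, back-extracted into 0.2 M HCl, read at 520 nm.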

Test [15] has as its system Pseudomonas aeruginosa. Nature of the test: Anti-virulence effect in Pseudomonas aeruginosa PAO1 assessed as inhibition of rhamnolipid production at 25 ug/ml. It is filed as functional. Further details: scale not given: the % may be the effect or the level left. To be noted: dose 25 µg/ml. The essentials:
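PAO1 culture supernatant from growth with compound (6.25–25 μg mL−1) at 37 °C and 180 rpm, or with DMSO or RSV (25 μg mL−1) as controls. Orcinol assay: 100 μL sample plus 0.19% orcinol in 53% H2SO4, heated 30 min at 80 °C, cooled, read at 421 nm. At least three experiments in triplicate.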

Test [16] relates to Pseudomonas aeruginosa. Nature of the test: Anti-virulence effect in Pseudomonas aeruginosa PAO1 assessed as inhibition of EPS production at 25 ug/ml. It is filed as functional. Set-up: scale not given: the % may be the effect or the level left. To be noted: dose 25 µg/ml. The essentials: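 PAO1 grown with compound (6.25–25 μg mL−1) in 24-well plates for 24 h at 37 °C and 180 rpm; DMSO and RSV (25 μg mL−1) as controls. Biofilms washed with water, then treated with 0.9% NaCl, 5% phenol and 0.2% hydrazine sulfate. Held 1 h in the dark, read at OD490. Three independent experiments.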

`COc1ccc2[nH]cc(Cc3ccccc3C#N)c2c1`: the inhibition result is “Active; Strong Inhibition Observed” in [1], “Active; Showed Higher Activity” in [2], “Dose-dependent-effect” in [3] and “Active; Showed Higher Activity Than Positive Control Rsv” in test [5]. For the same compound, the “inhibition (INH)” value is given as 7% in test [4], 44% in [7] and 30% in test [8]. For the same compound, in test [6], the inhibition entry is “Active”. The compound further yielded an MIC in test [9] of 6 µg/mL (≈ 22.9 µM).

On to `N#Cc1cc(F)ccc1Cc1c[nH]c2ccccc12`, for which the inhibition result in [1] was “Active; Strong Inhibition Observed”; in test [2] it was “Active; Showed Higher Activity”; in [3] it was “Dose-dependent-effect”; in test [5] it was “Active; Showed Higher Activity Than Positive Control Rsv”. In addition, the “inhibition (INH)” value in test [4] amounted to 19%. The inhibition entry in [6] was “Active”. In addition, 48 µg/mL (≈ 192 µM) was the least that counted as inhibitory in [9] (MIC).

Consider `Cc1cccc2c(Cc3ccccc3C#N)c[nH]c12`, for which the inhibition entry in test [1] and in test [5] was “Active” throughout. Also, the inhibition result in test [2] was “Active; Showed Higher Activity”; in test [3], “Dose-dependent-effect”. Moreover, the “inhibition (INH)” value in [4] was found to be 40%.

As to `N#Cc1cccc(Cl)c1Cc1c[nH]c2ccccc12`, the inhibition result is “Active; Strong Inhibition Observed” in test [1], “Active; Showed Higher Activity” in [2], “Dose-dependent-effect” in [3] and “Active; Showed Higher Activity Than Positive Control Rsv” in [5]. Also, in test [4], the “inhibition (INH)” value is given as 4%. Also, the inhibition result in [6] is “Active”. In addition, in test [9], the MIC stood at 24 µg/mL (≈ 90 µM).

Regarding `N#Cc1ccccc1Cc1c[nH]c2ccccc12`, the inhibition entry in [1] is “Active; Strong Inhibition Observed”; in [2], “Active; Showed Higher Activity”; in [3], “Dose-dependent-effect”; in test [5] it was “Active; Showed Higher Activity Than Positive Control Rsv”. Moreover, the “inhibition (INH)” value in test [4] is recorded as 38%; in [10], 15%. Also, the inhibition result in [6] was “Active”. Further, it took 96 µg/mL (≈ 413 µM) to inhibit growth in test [9] (MIC).

On to `Cc1cccc2[nH]cc(Cc3ccccc3C#N)c12`, for which the inhibition result in test [1] was “Active”. The inhibition entry in test [2] was “Active; Showed Higher Activity”; in test [3] it was “Dose-dependent-effect”; in test [5], “Active; Showed Higher Activity Than Positive Control Rsv”. For the same compound, in [4], the “inhibition (INH)” value stood at 17%.

As to `N#Cc1cccc(F)c1Cc1c[nH]c2ccccc12`, the values for the inhibition entry in [1], in test [2] and in [3] were “Active; Strong Inhibition Observed”, “Active; Showed Higher Activity” and “Dose-dependent-effect”, respectively. In addition, the “inhibition (INH)” value in test [4] worked out at 49%. Also, in [5], the inhibition entry was “Active”.

`N#Cc1c(Cl)cccc1Cc1c[nH]c2ccccc12`: the inhibition result in test [1] was “Active; Strong Inhibition Observed”; in [3] it was “Dose-dependent-effect”. For the same compound, the inhibition result in test [2] and in test [5] was “Active” in each case. For the same compound, the “inhibition (INH)” value in test [4] turned out to be 1%.

Take `N#Cc1ccccc1Cc1c[nH]c2ccc(Br)cc12`: the results for the inhibition result in [1], in [2] and in test [3] were “Active; Strong Inhibition Observed”, “Active; Showed Higher Activity” and “Dose-dependent-effect”, respectively. Further, the “inhibition (INH)” value in test [4] was determined as 39%; in test [5], 64%.

Regarding `Oc1ccc(/C=C/c2cc(O)cc(O)c2)cc1` [RESVERATROL], the inhibition entry in [3] is “Dose-dependent-effect”. Moreover, the “inhibition (INH)” value in test [5] came to 38%. Moreover, the inhibition at 25 µg/mL in test [11] amounted to 55%. The Activity in test [12] turned out to be 47%; in [13], 26%; in test [14], 26%; in test [15], 12%; in [16], 22%.

As for `Cc1ccc2c(Cc3ccccc3C#N)c[nH]c2c1`, the inhibition result in test [1] is “Active”. In addition, the figures for the inhibition result in test [2], in [3] and in test [5] were “Active; Showed Higher Activity”, “Dose-dependent-effect” and “Active; Showed Higher Activity Than Positive Control Rsv”, respectively. Moreover, the “inhibition (INH)” value in test [4] worked out at 7%.

`N#Cc1ccccc1Cc1c[nH]c2ccc(Cl)cc12`: the inhibition entry in [1] and in [5] was “Active” throughout. For the same compound, the inhibition result in [2] was “Active; Showed Higher Activity”; in test [3], “Dose-dependent-effect”. For the same compound, in test [4], the “inhibition (INH)” value worked out at 11%.

Consider `Cc1cccc(Cc2c[nH]c3ccccc23)c1C#N`, for which the inhibition entry in test [1] was “Active; Strong Inhibition Observed”; in test [2] it was “Active; Showed Higher Activity”; in [3] it was “Dose-dependent-effect”. The “inhibition (INH)” value in [4] is listed as 27%. Besides, the inhibition result in [5] was “Active”.

Consider `N#Cc1ccc(F)cc1Cc1c[nH]c2ccccc12`, for which the inhibition entry in [1] is “Active; Strong Inhibition Observed”; in test [3], “Dose-dependent-effect”; in [5], “Active; Showed Higher Activity Than Positive Control Rsv”. In addition, the inhibition entry in [2] and in [6] was “Active” each time. The “inhibition (INH)” value in test [4] amounted to 19%. The compound further returned an MIC in [9] of 12 µg/mL (≈ 47.9 µM).

Turning to `CCc1ccccc1C#N`, the inhibition entry in [2] is “Active; Showed Higher Activity”; in test [3] it was “Dose-dependent-effect”. In test [10], the “inhibition (INH)” value amounted to 12%. For the same compound, the inhibition result in test [5] is “Active”.

As to `Cc1ccc2[nH]cc(Cc3ccccc3C#N)c2c1`, the inhibition result in [1], in test [2] and in test [5] was “Active” each time. In addition, in test [3], the inhibition entry was “Dose-dependent-effect”. In addition, the “inhibition (INH)” value in test [4] came out at 50%.

In the case of `N#CCCc1c[nH]c2ccccc12`, the inhibition entry in test [1] is “Active; Strong Inhibition Observed”; in [2] it was “Active; Showed Higher Activity”; in [3] it was “Dose-dependent-effect”. Besides, in [10], the “inhibition (INH)” value amounted to 9%. Besides, in [5], the inhibition result was “Active”.
